Activity calls are given as the source filed them. The calls are words filed in the database; no cut-off is given here.
Tests used:
[1] = tested on: Splenocyte; test: In vivo inhibition of BCR signaling in female […] mouse assessed as change in CD86 expression at 25 mg/kg, po administered and measured after stimulation with anti-IgM for 18 h by flow cytometry analysis; format: functional, organism-based
How it was run: (§1)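 Female C57BL/6 mice (5/group) received vehicle or 25 mg/kg drug by oral gavage at time zero, with spleens taken at time points from 3 to 24 h. Splenocytes were stimulated ex vivo with goat anti-mouse IgM at 10μg/mL for 18 h at 37°C in 5% CO2, then Fc-blocked and stained for CD19 plus CD69, CD86 or phospho-S6(S235/236), with 7-AAD to exclude dead cells. Read-out was flow cytometry on >5,000 gated CD19+ cells, compared with vehicle.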

[2] = tested on: Splenocyte; test: In vivo inhibition of BCR signaling in female […] mouse assessed as change in phospho-S6 expression at 25 mg/kg, po administered and measured after stimulation with anti-IgM for 18 h by flow cytometry analysis; format: functional, organism-based; how it was run: as §1
[3] = In vivo inhibition of BCR signaling in female […] mouse assessed as B-cell function at 25 mg/kg, po administered for 24 hrs and measured after stimulation with anti-IgM for 18 h by flow cytometry analysis relative to control; format: functional, Splenocyte; design: scale not given: the % may be the effect or the level left; how it was run: as §1
[4] = tested on: Splenocyte; test: In vivo inhibition of BCR signaling in female […] mouse assessed as CD69 expression at 2.9 mg/kg, po administered and measured after stimulation with anti-IgM for 18 h by flow cytometry analysis; format: functional, organism-based
How it was run: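 Female C57BL/6 mice (5/group/dose) were gavaged orally with vehicle or drug at 0.1–30 mg/kg, and spleens were harvested after 3 h. Splenocytes were stimulated with anti-IgM at 10μg/mL for 18 h at 37°C in 5% CO2, then Fc-blocked and stained for CD19 and CD69, with 7-AAD marking dead cells. CD69 on CD19+ B-cells was read by flow cytometry, acquiring >5,000 gated CD19+ cells.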

C=CC(=O)N1CCC[C@@H](n2nc(-c3ccc(Oc4ccccc4)cc3)c3c(N)ncnc32)C1 [IBRUTINIB]
Activity [1]: Active | Activity [2]: Active | Activity [3]: ~70% | Activity [4]: Active

— ChEMBL document CHEMBL5678815 (Clin Cancer Res, 2017)
